# Columns and labels:
# [1] = test system: Human immunodeficiency virus 1; test: Antiviral activity against HIV-1 pseudotyped virus expressing HIV-1 isolate AD envelope QA790.204I.ENV.E2 assessed as reduction of luciferase production after 3 days by single-cycle neutralization assay; type: functional, organism-based; settings: Human immunodeficiency virus 1, 72 h
# Outline: (§1)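 Single-cycle assay using pseudoviruses carrying Env from primary HIV-1 isolates of subtypes A, A/D, A/G, B, C and D reference viruses. Read-out is luciferase production, and IC50 is determined.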
# [2] = test system: Human immunodeficiency virus 1; test: Antiviral activity against HIV-1 pseudotyped virus expressing HIV-1 isolate AG envelope CRF02_AG (clone 263) assessed as reduction of luciferase production after 3 days by single-cycle neutralization assay; type: functional, organism-based; settings: Human immunodeficiency virus 1, 72 h; outline: as §1
# [3] = test system: Human immunodeficiency virus 1; test: Antiviral activity against HIV-1 pseudotyped virus expressing HIV-1 isolate AG envelope CRF02_AG (clone 211) assessed as reduction of luciferase production after 3 days by single-cycle neutralization assay; type: functional, organism-based; settings: Human immunodeficiency virus 1, 72 h; outline: as §1
# [4] = test system: Human immunodeficiency virus 1; test: Antiviral activity against HIV-1 pseudotyped virus expressing HIV-1 isolate B envelope pREJO4541 clone 67 (SVPB16) assessed as reduction of luciferase production after 3 days by single-cycle neutralization assay; type: functional, organism-based; settings: Human immunodeficiency virus 1, 72 h; outline: as §1
# [5] = test system: Human immunodeficiency virus 1; test: Antiviral activity against HIV-1 3B infected in human MT-2 cells assessed as reduction in p24 antigen level incubated for overnight measured on fourth day post infection by multi-cycle infection assay based sandwich ELISA; type: functional, organism-based; settings: Human immunodeficiency virus 1, 3B, MT2
# Outline: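 Multi-cycle infection in MT-2 cells; read-out is reduction of p24 levels. IC50 derived from dose-response.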
# [6] = test system: Human immunodeficiency virus 1; test: Antiviral activity against HIV-1 NL4-3-HXB2 pseudovirus co-transfected with luciferase gene infected in human TZM-bl cells assessed as reduction of luciferase production after 3 days by single-cycle neutralization assay; type: functional, organism-based; settings: Human immunodeficiency virus 1, NL4-3-HXB2, TZM-bl, 72 h
# Outline: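 Single-cycle neutralization in TZM-bl cells; read-out is reduction of luciferase production. IC50 derived from dose-response.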
# [7] = Cytotoxicity against human MT2 cells after 4 days by XTT assay; type: cell-based
# [8] = Cytotoxicity against human TZM-bl cells after 3 days by XTT assay; type: cell-based
# [9] = test system: Human immunodeficiency virus 1; test: Antiviral activity against HIV-1 pseudotyped virus expressing HIV-1 isolate A envelope QB726.70M.ENV.B3 assessed as reduction of luciferase production after 3 days by single-cycle neutralization assay; type: functional, organism-based; settings: Human immunodeficiency virus 1, 72 h; outline: as §1
# [10] = test system: Human immunodeficiency virus 1; test: Antiviral activity against HIV-1 pseudotyped virus expressing HIV-1 isolate A envelope QF495.23M.ENV.A3 assessed as reduction of luciferase production after 3 days by single-cycle neutralization assay; type: functional, organism-based; settings: Human immunodeficiency virus 1, 72 h; outline: as §1
# [11] = test system: Human immunodeficiency virus 1; test: Antiviral activity against HIV-1 pseudotyped virus expressing HIV-1 isolate A envelope QF495.23M.ENV.B2 assessed as reduction of luciferase production after 3 days by single-cycle neutralization assay; type: functional, organism-based; settings: Human immunodeficiency virus 1, 72 h; outline: as §1
# [12] = test system: Human immunodeficiency virus 1; test: Antiviral activity against HIV-1 pseudotyped virus expressing HIV-1 isolate A envelope QH343.21M.ENV.A10 assessed as reduction of luciferase production after 3 days by single-cycle neutralization assay; type: functional, organism-based; settings: Human immunodeficiency virus 1, 72 h; outline: as §1
# [13] = test system: Human immunodeficiency virus 1; test: Antiviral activity against HIV-1 pseudotyped virus expressing HIV-1 isolate AD envelope QA790.204I.ENV.A4 assessed as reduction of luciferase production after 3 days by single-cycle neutralization assay; type: functional, organism-based; settings: Human immunodeficiency virus 1, 72 h; outline: as §1
# [14] = test system: Human immunodeficiency virus 1; test: Antiviral activity against HIV-1 pseudotyped virus expressing HIV-1 isolate B envelope pRHPA4259 clone 7 (SVPB14) assessed as reduction of luciferase production after 3 days by single-cycle neutralization assay; type: functional, organism-based; settings: Human immunodeficiency virus 1, 72 h; outline: as §1
# [15] = test system: Human immunodeficiency virus 1; test: Antiviral activity against HIV-1 pseudotyped virus expressing HIV-1 isolate B envelope pCAAN5342 clone A2 (SVPB19) assessed as reduction of luciferase production after 3 days by single-cycle neutralization assay; type: functional, organism-based; settings: Human immunodeficiency virus 1, 72 h; outline: as §1
# [16] = test system: Human immunodeficiency virus 1; test: Antiviral activity against HIV-1 pseudotyped virus expressing HIV-1 isolate B envelope PVO, clone 4 (SVPB11) assessed as reduction of luciferase production after 3 days by single-cycle neutralization assay; type: functional, organism-based; settings: Human immunodeficiency virus 1, 72 h; outline: as §1
# [17] = test system: Human immunodeficiency virus 1; test: Antiviral activity against HIV-1 pseudotyped virus expressing HIV-1 isolate B envelope SC422661, clone B (SVPB8) assessed as reduction of luciferase production after 3 days by single-cycle neutralization assay; type: functional, organism-based; settings: Human immunodeficiency virus 1, 72 h; outline: as §1
# [18] = test system: Human immunodeficiency virus 1; test: Antiviral activity against HIV-1 pseudotyped virus expressing HIV-1 isolate C envelope Du156, clone 12 (SVPC3) assessed as reduction of luciferase production after 3 days by single-cycle neutralization assay; type: functional, organism-based; settings: Human immunodeficiency virus 1, 72 h; outline: as §1
# [19] = test system: Human immunodeficiency virus 1; test: Antiviral activity against HIV-1 pseudotyped virus expressing HIV-1 isolate C envelope ZM233M.PB6, SVPC9 assessed as reduction of luciferase production after 3 days by single-cycle neutralization assay; type: functional, organism-based; settings: Human immunodeficiency virus 1, 72 h; outline: as §1
# [20] = test system: Human immunodeficiency virus 1; test: Antiviral activity against HIV-1 pseudotyped virus expressing HIV-1 isolate C envelope ZM135M.PL10a, SVPC15 assessed as reduction of luciferase production after 3 days by single-cycle neutralization assay; type: functional, organism-based; settings: Human immunodeficiency virus 1, 72 h; outline: as §1
# [21] = test system: Human immunodeficiency virus 1; test: Antiviral activity against HIV-1 pseudotyped virus expressing HIV-1 isolate C envelope HIV-25925-2, clone 22 assessed as reduction of luciferase production after 3 days by single-cycle neutralization assay; type: functional, organism-based; settings: Human immunodeficiency virus 1, 72 h; outline: as §1
# [22] = test system: Human immunodeficiency virus 1; test: Antiviral activity against HIV-1 pseudotyped virus expressing HIV-1 isolate C envelope HIV-26191-2, clone 48 assessed as reduction of luciferase production after 3 days by single-cycle neutralization assay; type: functional, organism-based; settings: Human immunodeficiency virus 1, 72 h; outline: as §1
# [23] = test system: Human immunodeficiency virus 1; test: Antiviral activity against HIV-1 pseudotyped virus expressing HIV-1 isolate D envelope QA013.70I.ENV.M12 assessed as reduction of luciferase production after 3 days by single-cycle neutralization assay; type: functional, organism-based; settings: Human immunodeficiency virus 1, 72 h; outline: as §1
# [24] = test system: Human immunodeficiency virus 1; test: Antiviral activity against HIV-1 pseudotyped virus expressing HIV-1 isolate D envelope QA465.59M.ENV.A1 assessed as reduction of luciferase production after 3 days by single-cycle neutralization assay; type: functional, organism-based; settings: Human immunodeficiency virus 1, 72 h; outline: as §1
# [25] = test system: Human immunodeficiency virus 1; test: Antiviral activity against HIV-1 pseudotyped virus expressing HIV-1 isolate D envelope QA465.59M.ENV.D1 assessed as reduction of luciferase production after 3 days by single-cycle neutralization assay; type: functional, organism-based; settings: Human immunodeficiency virus 1, 72 h; outline: as §1
# [26] = test system: Human immunodeficiency virus 1; test: Antiviral activity against HIV-1 pseudotyped virus expressing HIV-1 isolate D envelope QD435.100M.ENV.B5 assessed as reduction of luciferase production after 3 days by single-cycle neutralization assay; type: functional, organism-based; settings: Human immunodeficiency virus 1, 72 h; outline: as §1
# [27] = test system: Human immunodeficiency virus 1; test: Antiviral activity against HIV-1 pseudotyped virus expressing HIV-1 isolate D envelope QD435.100M.ENV.A4 assessed as reduction of luciferase production after 3 days by single-cycle neutralization assay; type: functional, organism-based; settings: Human immunodeficiency virus 1, 72 h; outline: as §1
# [28] = test system: Human immunodeficiency virus 1; test: Antiviral activity against HIV-1 pseudotyped virus expressing HIV-1 isolate D envelope QD435.100M.ENV.E1 assessed as reduction of luciferase production after 3 days by single-cycle neutralization assay; type: functional, organism-based; settings: Human immunodeficiency virus 1, 72 h; outline: as §1
# [29] = Binding affinity to HIV-1 capsid protein C-terminal domain M184A/W185A mutant at 20 uM by isothermal titration calorimetric analysis; set-up: species or system Human immunodeficiency virus 1
# Outline: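 ITC: 625 μM CTD M184A/W185A mutant titrated in 10 μL aliquots into 20 μM peptide in the cell. The integrated binding isotherm was fitted to a single-site binding equation to give Kd.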
# [30] = Binding affinity to HIV-1 Yu2 full-length gp120 by surface plasmon resonance analysis; set-up: species or system Human immunodeficiency virus type 1 (isolate YU2)
# Outline: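 Gp120 binding was measured by SPR. Sensorgrams were fitted to a 1:1 Langmuir model to give ka and kd, and Kd was calculated from these rate constants.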
smiles,measurement,setting,value
CC[C@H](C)[C@H](NC(C)=O)C(=O)N[C@@H](CO)C(=O)N[C@@H](Cc1ccccc1)C(=O)N[C@@H]1CSCc2ccc(cc2)-c2ccc(cc2)CSC[C@@H](C(=O)N[C@@H](CCC(=O)O)C(=O)N[C@@H](CO)C(=O)NCC(=O)N[C@@H](CO)C(N)=O)NC(=O)[C@H](Cc2ccc(O)cc2)NC(=O)[C@H](Cc2ccc(O)cc2)NC(=O)[C@H](CC(=O)O)NC(=O)[C@H](CC(C)C)NC(=O)[C@H](CC(C)C)NC(=O)[C@H](CCC(=O)O)NC1=O,IC50,[1],7.7 µM
same,IC50,[2],4.4 µM
same,IC50,[3],4 µM
same,IC50,[4],3.4 µM
same,IC50,[5],2.8 µM
same,IC50,[6],1.9 µM
same,CC50 at 96 h,[7],> 103 µM
same,CC50 at 72 h,[8],> 103 µM
same,IC50,[9],15.4 µM
same,IC50,[10],1.4 µM
same,IC50,[11],10 µM
same,IC50,[12],15.4 µM
same,IC50,[13],7 µM
same,IC50,[14],1.6 µM
same,IC50,[15],4.6 µM
same,IC50,[16],3.5 µM
same,IC50,[17],3.7 µM
same,IC50,[18],17.9 µM
same,IC50,[19],3.6 µM
same,IC50,[20],1 µM
same,IC50,[21],1.1 µM
same,IC50,[22],6.3 µM
same,IC50,[23],15.4 µM
same,IC50,[24],15.4 µM
same,IC50,[25],7.7 µM
same,IC50,[26],15.4 µM
same,IC50,[27],1 µM
same,IC50,[28],15.4 µM
same,Kd,[29],17.5 µM
same,Kd,[30],7.4 µM
CC[C@H](C)[C@H](NC(C)=O)C(=O)N[C@@H](CO)C(=O)N[C@@H](Cc1ccccc1)C(=O)N[C@@H]1CSCc2ccc(cc2)-c2ccc(cc2)CSC[C@@H](C(=O)N[C@@H](CCC(=O)O)C(=O)N[C@@H](CO)C(=O)NCC(=O)N[C@@H](CO)C(N)=O)NC(=O)[C@H](Cc2ccc(O)cc2)NC(=O)[C@H](Cc2ccc(O)cc2)NC(=O)[C@H](CC(=O)O)NC(=O)[C@H](CC(C)C)NC(=O)[C@H](CC(C)C)NC(=O)[C@H](CCC(N)=O)NC1=O,IC50,[5],5.5 µM
same,IC50,[6],3.1 µM
same,CC50 at 96 h,[7],> 103 µM
same,CC50 at 72 h,[8],> 103 µM
CC[C@H](C)[C@H](NC(C)=O)C(=O)N[C@@H](CO)C(=O)N[C@@H](Cc1ccccc1)C(=O)N[C@@H]1CSCc2ccc(cc2)-c2ccc(cc2)CSC[C@@H](C(=O)N[C@@H](CCC(=O)O)C(=O)N[C@@H](CO)C(=O)NCC(=O)N[C@@H](CO)C(N)=O)NC(=O)[C@H](Cc2ccc(O)cc2)NC(=O)[C@H](Cc2ccc(O)cc2)NC(=O)[C@H](CC(N)=O)NC(=O)[C@H](CC(C)C)NC(=O)[C@H](CC(C)C)NC(=O)[C@H](CCC(=O)O)NC1=O,IC50,[5],8.8 µM
same,IC50,[6],1.8 µM
same,CC50 at 96 h,[7],> 102 µM
same,CC50 at 72 h,[8],> 102 µM
CC[C@H](C)[C@H](NC(C)=O)C(=O)N[C@@H](CO)C(=O)N[C@@H](Cc1ccccc1)C(=O)N[C@@H]1CSCc2ccc(cc2)-c2ccc(cc2)CSC[C@@H](C(=O)N[C@@H](CCC(=O)O)C(=O)N[C@@H](CO)C(=O)NCC(=O)N[C@@H](CO)C(N)=O)NC(=O)[C@H](Cc2ccc(O)cc2)NC(=O)[C@H](Cc2ccc(O)cc2)NC(=O)[C@H](CC(N)=O)NC(=O)[C@H](CC(C)C)NC(=O)[C@H](CC(C)C)NC(=O)[C@H](CCC(N)=O)NC1=O,IC50,[5],5.7 µM
same,IC50,[6],1.6 µM
same,CC50 at 96 h,[7],51 µM
same,CC50 at 72 h,[8],> 102 µM

# Reference: ChEMBL document CHEMBL3232893, “Design of antiviral stapled peptides containing a biphenyl cross-linker” (Bioorg Med Chem Lett, 2014)
